Assay results published in ChEMBL document CHEMBL1127053, “3,4-Dimethyl-4-(3-hydroxyphenyl)piperidines: opioid antagonists with potent anorectant activity” (J Med Chem, 1993).

Columns and labels:
Rattus norvegicus = test: Tested for concentration required to reduce the food consumption by 20 % subcutaneously; format: functional
In short: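 Obese Zucker rats, 3-4 months old, trained to eat only 8 am-4 pm. Groups of 4 (2 male, 2 female), with one saline control group daily. Compound in saline with 10% DMSO, given sc on 3 consecutive days, typical doses 5.0-0.08 mg/kg (0.02-20 in some cases). Intake measured over the first 4 h. ED20 from regression of the linear portion of the dose-response curve.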

[1] = molecular target: Kappa-type opioid receptor (Cavia porcellus, UniProt P41144); test: Binding affinity towards kappa opioid receptor by displacement of [3H]EKC in guinea pig cortical tissue
In short: (§1)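 Radioligand displacement. Kappa: [3H]EKC, guinea pig cortex, with fentanyl and DADL added to block mu/delta binding. Delta: [3H]DADL, rat brain homogenate.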

[2] = molecular target: Kappa-type opioid receptor (Mus musculus) (UniProt P33534); test: Antagonist activity towards U50 488 induced kappa opioid receptor by mouse writhing assay at 2.5 mg/kg subcutaneously; format: functional, organism-based; set-up: dose 2.5 mg/kg
In short: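 Mouse acetic acid writhing: 0.6% acetic acid ip, writhes counted for 10 min starting 5 min after injection. 5 mice/point, ≥5 doses varied 2-fold, each mouse used once. AD50 = antagonist dose reducing agonist-induced writhing inhibition to 50%.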

[3] = molecular target: Kappa-type opioid receptor (Rattus norvegicus) (UniProt P34975); test: Antagonism of bremazocine induced kappa receptor diuresis in rats at a concentration of 0.08 mg/kg subcutaneously; format: functional, organism-based; set-up: dose 0.08 mg/kg
In short: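 Male Long-Evans hooded rats (350-500 g), reused no more than twice weekly. Bremazocine 0.08 mg/kg sc, test antagonist sc on the opposite side without delay. Rats housed in metabolism cages; urine volume recorded at 2 and 5 h. 3 rats/dose, doses varied 2-fold. AD50 = dose reducing cumulative 5-h induced urination by 50%.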

[4] = molecular target: Mu-type opioid receptor (Mus musculus) (UniProt P42866); test: Antagonistic activity towards morphine induced mu-opioid receptor by mouse writhing assay at 1.25 mg/kg subcutaneously; format: functional, organism-based; set-up: dose 1.25 mg/kg
In short: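 Mouse acetic acid writhing: 0.6% acetic acid ip, writhes counted for 10 min starting 5 min after injection. Agonist (morphine 1.25 mg/kg or U50,488 2.5 mg/kg) and antagonist given sc 20 min before acid. 5 mice/point, ≥5 doses varied 2-fold, each mouse used once. AD50 = antagonist dose reducing agonist-induced writhing inhibition to 50%.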

Mu-type opioid receptor = Mu-type opioid receptor (Rattus norvegicus, UniProt P33535); test: Binding affinity towards mu-opioid receptor by the displacement of [3H]Nal in rat brain homogenates; format: tissue-based
[5] = molecular target: Delta-type opioid receptor (Rattus norvegicus, UniProt P33533); test: Binding affinity towards delta-opioid receptor by displacement of [3H]DADL in rat brain homogenates; format: tissue-based; in short: as §1
[6] = Rattus norvegicus, sc, read-out: ED50

Chain of Kappa-type opioid receptor (Mus musculus) (P33534 whole entry): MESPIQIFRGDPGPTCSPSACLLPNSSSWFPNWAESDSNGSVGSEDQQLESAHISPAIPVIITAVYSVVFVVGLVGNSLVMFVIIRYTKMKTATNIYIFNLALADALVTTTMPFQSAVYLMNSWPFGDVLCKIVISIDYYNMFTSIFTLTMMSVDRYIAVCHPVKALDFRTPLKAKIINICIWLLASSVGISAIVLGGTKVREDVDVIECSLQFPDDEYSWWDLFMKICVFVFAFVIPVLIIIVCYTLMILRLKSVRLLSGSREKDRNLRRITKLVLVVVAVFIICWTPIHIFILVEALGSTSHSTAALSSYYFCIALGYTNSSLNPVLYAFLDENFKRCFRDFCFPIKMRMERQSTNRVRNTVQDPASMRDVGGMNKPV
Chain of Mu-type opioid receptor (P33535 whole entry): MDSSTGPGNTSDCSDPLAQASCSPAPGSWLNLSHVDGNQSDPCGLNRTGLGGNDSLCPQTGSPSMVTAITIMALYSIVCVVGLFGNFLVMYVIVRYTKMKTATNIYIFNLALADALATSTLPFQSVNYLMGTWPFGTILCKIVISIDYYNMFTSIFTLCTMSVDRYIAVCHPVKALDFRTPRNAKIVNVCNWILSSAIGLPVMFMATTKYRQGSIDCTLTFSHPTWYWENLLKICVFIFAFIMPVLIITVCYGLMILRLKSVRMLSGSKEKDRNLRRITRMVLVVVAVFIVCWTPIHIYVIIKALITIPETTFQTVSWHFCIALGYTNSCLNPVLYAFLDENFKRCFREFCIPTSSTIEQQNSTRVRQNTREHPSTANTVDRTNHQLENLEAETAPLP
Chain of Kappa-type opioid receptor (P41144 whole entry): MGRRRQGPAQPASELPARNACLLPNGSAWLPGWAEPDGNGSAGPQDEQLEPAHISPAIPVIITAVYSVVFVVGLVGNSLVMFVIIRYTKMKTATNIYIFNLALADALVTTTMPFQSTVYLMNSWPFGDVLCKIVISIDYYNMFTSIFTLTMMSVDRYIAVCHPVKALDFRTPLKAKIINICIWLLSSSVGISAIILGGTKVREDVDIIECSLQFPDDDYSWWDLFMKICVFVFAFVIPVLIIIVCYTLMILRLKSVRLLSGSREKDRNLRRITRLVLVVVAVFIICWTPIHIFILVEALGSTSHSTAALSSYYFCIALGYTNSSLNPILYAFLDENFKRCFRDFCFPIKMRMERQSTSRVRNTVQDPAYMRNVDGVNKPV
Chain of Kappa-type opioid receptor (Rattus norvegicus) (P34975 whole entry): as the sequence (P33534 whole entry) above, with D11E, S17A, S51P, A308V counted along it
Chain of Mu-type opioid receptor (Mus musculus) (P42866 whole entry): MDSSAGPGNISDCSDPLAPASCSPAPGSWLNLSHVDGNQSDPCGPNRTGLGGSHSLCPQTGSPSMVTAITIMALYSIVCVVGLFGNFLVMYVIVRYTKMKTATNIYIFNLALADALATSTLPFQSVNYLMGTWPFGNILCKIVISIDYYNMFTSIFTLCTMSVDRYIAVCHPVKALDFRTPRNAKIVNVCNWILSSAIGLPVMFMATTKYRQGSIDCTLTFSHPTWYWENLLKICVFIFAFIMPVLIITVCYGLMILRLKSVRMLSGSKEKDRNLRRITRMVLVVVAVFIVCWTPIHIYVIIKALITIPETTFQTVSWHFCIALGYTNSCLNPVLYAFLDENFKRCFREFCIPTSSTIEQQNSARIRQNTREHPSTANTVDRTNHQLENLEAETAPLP
Chain of Delta-type opioid receptor (P33533 whole entry): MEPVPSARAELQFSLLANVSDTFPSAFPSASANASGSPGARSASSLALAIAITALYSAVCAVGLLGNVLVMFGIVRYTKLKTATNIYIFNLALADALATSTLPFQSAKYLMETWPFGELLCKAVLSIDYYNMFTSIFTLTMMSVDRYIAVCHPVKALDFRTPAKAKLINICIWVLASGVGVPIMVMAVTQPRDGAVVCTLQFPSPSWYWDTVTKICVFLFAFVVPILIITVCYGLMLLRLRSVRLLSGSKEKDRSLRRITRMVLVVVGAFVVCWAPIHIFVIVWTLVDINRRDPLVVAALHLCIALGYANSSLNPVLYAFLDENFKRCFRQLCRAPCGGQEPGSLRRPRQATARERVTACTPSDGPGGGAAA

Structure (SMILES) | ED50 (Rattus norvegicus; [6]) [mg/kg] | Ki [1] [nM] | AD50 [2] [mg/kg] | AD50 [3] [mg/kg] | AD50 [4] [mg/kg] | Ki (Mu-type opioid receptor) [nM] | ED50 (Rattus norvegicus) [mg/kg] | Ki [5] [nM]
C[C@H]1CN(CC[C@@H](O)C2CCCCC2)CC[C@@]1(C)c1cccc(O)c1 | 0.16 | 11.4 | 0.36 | 1.1 | 0.03 | 2.4 | – | –
CC(C)CCN1CC[C@@](C)(c2cccc(O)c2)[C@@H](C)C1 | > 20 | 70 | 0.62 | 4.5 | 0.87 | 32 | – | –
C[C@@H]1CN(CC[C@H](O)C2CCCCC2)CC[C@]1(C)c1cccc(O)c1 | 0.11 | 6.5 | 0.24 | 1.6 | 0.13 | – | – | –
CC(C)CCCCN1CC[C@@](C)(c2cccc(O)c2)[C@@H](C)C1 (stereo in doubt; 21) [listing 1 of 2 here] | – | 5.9 | – | – | – | 0.46 | 0.06 | –
C[C@H]1CN(CCC(O)C2CCCC2)CC[C@@]1(C)c1cccc(O)c1 (stereo not given in full) | 0.09 | 5.5 | 0.08 | 0.99 | 0.04 | 0.41 | – | –
CC(C)C(O)CCN1CC[C@@](C)(c2cccc(O)c2)[C@@H](C)C1 (stereo not given in full) | 0.65 | 6.9 | 0.35 | 0.17 | 0.14 | 2.6 | – | –
C[C@H]1CN(CCCC2CCCC2)CC[C@@]1(C)c1cccc(O)c1 | 1.2 | 3.4 | 0.13 | 0.79 | 0.12 | 0.37 | – | –
C[C@H]1CN(CCC2CCCCC2)CC[C@@]1(C)c1cccc(O)c1 | 3.6 | 2.3 | 0.12 | 0.69 | 0.1 | 0.65 | – | –
CC(C)CCCCN1CC[C@](C)(c2cccc(O)c2)[C@H](C)C1 | 0.14 | 3.04 | 0.89 | 4.75 | 0.35 | 1.36 | – | –
C[C@H]1CN(CCCc2cccs2)CC[C@@]1(C)c1cccc(O)c1 (stereo in doubt; 29) [listing 1 of 2 here] | 0.07 | – | – | – | – | – | – | –
C[C@@H]1CN(CCCc2cccs2)CC[C@]1(C)c1cccc(O)c1 | 0.4 | – | 0.65 | 1.66 | 0.24 | – | – | –
CC(C)CCCCN1CC[C@@](C)(c2cccc(O)c2)[C@@H](C)C1 (stereo in doubt; 39) [listing 1 of 2 here] | – | – | 0.22 | 1.31 | 0.08 | – | – | –
C[C@H]1CN(CCC(O)C2CCCCC2)CC[C@@]1(C)c1cccc(O)c1 (stereo not given in full) | 0.05 | 4.8 | 0.14 | 0.49 | 0.07 | 0.29 | – | –
CCCCCCN1CC[C@@](C)(c2cccc(O)c2)[C@@H](C)C1 (stereo in doubt; 37) [listing 1 of 2 here] | – | – | 0.22 | 0.86 | 0.26 | – | – | –
CC(C)CCCCN1CC[C@@](C)(c2cccc(O)c2)[C@@H](C)C1 (stereo in doubt; 21) [listing 2 of 2 here] | – | – | 0.24 | 0.39 | 0.58 | – | – | –
C=C(C)CCCN1CC[C@@](C)(c2cccc(O)c2)[C@@H](C)C1 | 0.29 | 21 | 0.095 | 0.39 | 0.077 | 0.17 | – | –
CCCCCCN1CC[C@@](C)(c2cccc(O)c2)[C@@H](C)C1 (stereo in doubt; 16) | – | – | – | – | – | – | 0.51 | –
C[C@H]1CN(CCCc2ccsc2)CC[C@@]1(C)c1cccc(O)c1 | 0.06 | – | 0.24 | 1.9 | 0.12 | – | – | –

Structure (SMILES) | ED50 (Rattus norvegicus; [6]) [mg/kg] | Ki [1] [nM] | AD50 [2] [mg/kg] | AD50 [3] [mg/kg] | AD50 [4] [mg/kg] | Ki (Mu-type opioid receptor) [nM] | ED50 (Rattus norvegicus) [mg/kg] | Ki [5] [nM]
C[C@H]1CN(CCC(O)c2ccccc2)CC[C@@]1(C)c1cccc(O)c1 (stereo not given in full) | 0.5 | – | 0.92 | 2.5 | 0.05 | 1 | – | –
C[C@H]1CN(CCC2CCCC2)CC[C@@]1(C)c1cccc(O)c1 | 0.34 | 7.2 | 0.22 | 0.67 | 0.14 | 2.3 | – | –
C[C@H]1CN(CCCC2CCCCC2)CC[C@@]1(C)c1cccc(O)c1 | 0.12 | 2.3 | 0.19 | 1 | 0.35 | 0.49 | – | –
C=C1CC[C@@]2(O)[C@H]3Cc4ccc(O)c5c4[C@@]2(CCN3CC2CC2)[C@H]1O5 | 1.5 | 2 | 0.14 | 0.99 | 0.02 | 0.29 | – | 3.4
C[C@H]1CN(CC2CCCCC2)CC[C@@]1(C)c1cccc(O)c1 | > 20 | 29 | 0.47 | 4.6 | 1.1 | 17 | – | –
CCCCCCN1CC[C@](C)(c2cccc(O)c2)[C@H](C)C1 | 1.17 | – | 0.29 | 1.34 | 0.21 | 5.61 | – | –
C[C@H]1CN(CCCc2cccs2)CC[C@@]1(C)c1cccc(O)c1 (stereo in doubt; 41) [listing 1 of 2 here] | – | – | – | 1.18 | – | – | – | –
C[C@H]1CN(CCCc2cccs2)CC[C@@]1(C)c1cccc(O)c1 (stereo in doubt; 41) [listing 2 of 2 here] | – | – | – | – | – | – | 0.11 | 10.3
C[C@H]1CN(CCCc2ccccc2)CC[C@@]1(C)c1cccc(O)c1 | 1.3 | – | 5.3 | – | – | – | – | –
C[C@H]1CN(CCCc2cccs2)CC[C@@]1(C)c1cccc(O)c1 (stereo in doubt; 29) [listing 2 of 2 here] | – | – | – | 1 | 0.22 | – | – | –
CC(C)CCCCN1CC[C@@](C)(c2cccc(O)c2)[C@@H](C)C1 (stereo in doubt; 39) [listing 2 of 2 here] | – | 1.91 | – | – | – | 0.89 | 0.14 | –
C[C@H]1CN(CCC2C=CCC2)CC[C@@]1(C)c1cccc(O)c1 (stereo not given in full) | 0.44 | 1 | 0.12 | 1.4 | 0.11 | 12 | – | –
C[C@H]1CN(CCC(O)c2cccs2)CC[C@@]1(C)c1cccc(O)c1 (stereo not given in full) | 0.07 | – | – | – | – | – | – | –
C[C@H]1CN(C)CC[C@@]1(C)c1cccc(O)c1 | 4.1 | – | > 5 | > 5 | – | – | – | –
C=CCN1CC[C@]23c4c5ccc(O)c4O[C@H]2C(=O)CC[C@@]3(O)[C@H]1C5 [NALOXONE] | 1.2 | – | – | – | – | – | – | –
CCCCCCN1CC[C@@](C)(c2cccc(O)c2)[C@@H](C)C1 (stereo in doubt; 37) [listing 2 of 2 here] | – | – | – | – | – | 1.1 | 0.19 | –
CC(C)CCCN1CC[C@@](C)(c2cccc(O)c2)[C@@H](C)C1 | 2.1 | 9.6 | 0.073 | 0.39 | 0.11 | 0.29 | – | –
C[C@H]1CN(CCC(=O)C2CCCCC2)CC[C@@]1(C)c1cccc(O)c1 | 0.13 | 3.9 | 0.26 | – | 0.12 | 0.34 | – | –
